ChEMBL document CHEMBL3994676, “Encapsulation of Mitoxantrone within Cucurbit[8]uril Decreases Toxicity and Enhances Survival in a Mouse Model of Cancer” (ACS Med Chem Lett, 2017)
The source made the active and inactive calls. The calls are words filed in the database; no cut-off is given here.

Experiments:
4T1.2 [1] = assay: Antitumor activity against mouse 4T1.2 cells implanted in Balb/c mouse assessed as mouse survival rate at 2 mg/kg, iv administered twice weekly for 2 weeks measured up to 33 days (rvb = 30%); assay type: functional; details: 4T1.2, iv
How it was run: (§1)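 Female Balb/c mice given 1 × 10^5 4T1.2 cells into the fourth mammary fat pad. Treatment started on day 8 once tumours were palpable: 2 mg/kg mitoxantrone-equivalent (complex formulation also 3 mg/kg Q[8]) or 0.9% saline vehicle, by tail-vein iv, twice weekly for 2 weeks. Monitored to day 33. Culled at >20% weight loss, tumour >1500 mm3 or metastatic distress. Kaplan–Meier analysis with log-rank test.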

[2] = Drug uptake in mouse 4T1.2 cell lysosomes at 5 uM encapsulated within cucurbit[8]uril after 20 mins by LysoTracker Green staining based laser scanning confocal microscopic method; assay type: ADME, Lysosome
4T1.2 [3] = assay: Antitumor activity against mouse 4T1.2 cells implanted in Balb/c mouse assessed as mouse survival time at 3 mg/kg, iv encapsulated within cucurbit[8]uril administered twice weekly for 2 weeks measured up to 33 days; assay type: functional; how it was run: as §1
4T1.2 [4] = assay: Antitumor activity against mouse 4T1.2 cells implanted in Balb/c mouse assessed as tumor growth inhibition at 3 mg/kg, iv encapsulated within cucurbit[8]uril administered twice weekly for 2 weeks; assay type: functional, organism-based
How it was run: (§2)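 Female Balb/c mice given 1 × 105 4T1.2 cells into the fourth mammary fat pad. Dosing started once tumors were palpable on day 8. Dosed iv by tail vein twice weekly for 2 weeks, 2 mg/kg as mitoxantrone (complex adds 3 mg/kg Q[8]), in 0.9% saline vehicle. Primary tumors measured with digital calipers. Groups n = 10–11. One-way ANOVA against vehicle.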

[5] = Drug uptake in mouse 4T1.2 cell at 5 uM after 4 hrs by laser scanning confocal microscopic method
Mus musculus [6] = assay: Toxicity in Balb/c mouse assessed as body weight loss at 2 mg/kg, iv administered twice weekly for 2 weeks relative to control; assay type: organism-based; details: in vivo, 336 h
How it was run: (§3)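 Non-tumor-bearing female Balb/c mice (9 weeks old), four per group, were dosed iv by tail vein on days 0, 3, 7 and 10. Dose was 2 mg/kg as mitoxantrone (complex adds 3 mg/kg Q[8]) in 0.9% saline vehicle. Body weight was recorded daily and expressed as mean change from baseline.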

4T1.2 [7] = assay: Growth inhibition of mouse 4T1.2 cells up to 20000 nM encapsulated within cucurbit[8]uril after 48 hrs by MTT assay; assay type: functional, cell-based
4T1.2 [8] = assay: Growth inhibition of mouse 4T1.2 cells up to 20000 nM after 48 hrs by MTT assay; assay type: functional, cell-based
Mus musculus [9] = assay: Toxicity in Balb/c mouse assessed as body weight loss at 3 mg/kg, iv encapsulated within cucurbit[8]uril administered twice weekly for 2 weeks; assay type: organism-based; details: in vivo, 336 h; how it was run: as §3
[10] = Drug uptake in mouse 4T1.2 cell at 5 uM encapsulated within cucurbit[8]uril after 4 hrs by laser scanning confocal microscopic method
4T1.2 [11] = assay: Antitumor activity against mouse 4T1.2 cells implanted in Balb/c mouse assessed as tumor growth inhibition at 2 mg/kg, iv administered twice weekly for 2 weeks; assay type: functional, organism-based; how it was run: as §2
Mus musculus [12] = assay: Toxicity in Balb/c mouse implanted with mouse 4T1.2 cells assessed as body weight loss at 3 mg/kg, iv encapsulated within cucurbit[8]uril administered twice weekly for 2 weeks; assay type: organism-based; details: in vivo, 336 h
How it was run: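 Mice bore orthotopic 4T1.2 mammary fat pad tumors, with treatment begun on day 8. Dosing was iv twice weekly for 2 weeks at 2 mg/kg mitoxantrone plus 3 mg/kg Q[8], in saline vehicle. Body weight was monitored. Culling at >20% weight loss, tumor >1500 mm3, or metastatic distress.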

SMILES: O=C1c2c(O)ccc(O)c2C(=O)c2c(NCCNCCO)ccc(NCCNCCO)c21 [MITOXANTRONE]
- survival at 2 mg/kg (4T1.2 [1]): 60%
- Drug uptake [2]: Active
- Survival (4T1.2 [3]): 26 days
- TGI (4T1.2 [4]): Active
- Drug uptake [5]: Active
- Activity (Mus musculus [6]): 15%
- growth inhibition (GI) (4T1.2 [7]): Active
- growth inhibition (GI) (4T1.2 [8]): Active
- Activity (Mus musculus [9]): Non-Toxic
- Drug uptake [10]: Active
- TGI (4T1.2 [11]): Active
- Activity (Mus musculus [12]): Non-Toxic
